Source: PubChem (several laboratories)
CYP2C9 activ – human CYP2C9 activators, primary screen, biochemical, luminescence. recombinant CYP2C9, luciferin-H conversion; active compounds read high; factor 1 = untreated enzyme, 0 = blocked. activation factor at 5 µM. 1.4% of 96,000 active;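 active = activation factor of 2 or more for CYP2C9 at a 5 µM dose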;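 note: 0 = sulfaphenazole-blocked wells and 1 = vehicle-only wells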
Target sequence (P11712 whole entry, looked up): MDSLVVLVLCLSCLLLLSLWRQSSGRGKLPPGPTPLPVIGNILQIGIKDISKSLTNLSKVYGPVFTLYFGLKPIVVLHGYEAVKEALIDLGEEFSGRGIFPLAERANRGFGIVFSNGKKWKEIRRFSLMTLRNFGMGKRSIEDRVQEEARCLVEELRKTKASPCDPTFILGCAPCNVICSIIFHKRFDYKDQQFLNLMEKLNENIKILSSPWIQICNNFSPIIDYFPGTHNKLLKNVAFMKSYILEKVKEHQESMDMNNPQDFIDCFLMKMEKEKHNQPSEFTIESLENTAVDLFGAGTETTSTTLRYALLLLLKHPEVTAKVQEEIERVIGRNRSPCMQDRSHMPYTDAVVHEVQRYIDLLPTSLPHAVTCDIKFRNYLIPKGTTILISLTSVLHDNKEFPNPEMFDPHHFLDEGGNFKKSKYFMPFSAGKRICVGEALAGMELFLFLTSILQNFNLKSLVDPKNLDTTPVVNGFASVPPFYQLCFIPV
CYP2C19 act – human CYP2C19 activators, primary screen, biochemical, luminescence; Cytochrome P450 2C19 (Homo sapiens), P33261; 96,000 tested, under 10 active; AID 1025, 2008; recombinant CYP2C19, luciferin-H EGE luminescence; active compounds read high; 0 = fully inhibited enzyme, 1 = untreated enzyme; activation factor at 5 µM;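 active = activation factor of at least 2 at 5 µM in the primary screen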;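 note: 0 = wells with 2.5 mM tranylcypromine and 1 = vehicle-only wells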
Rev-RRE block – HIV-1 Rev-RRE binding inhibitors, primary screen, biochemical, FRET, protein-RNA interaction; P05866; Rev peptide-RRE RNA binding; inhibition, % at 8 µM; 0.79% of 97,000 active; AID 704, 2007;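 active = inhibition above the screen-wide mean plus 3 SD, cut at about 35% in these data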;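 note: 0% = median DMSO wells and 100% = median Neomycin B control wells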
Target sequence (P05866 whole entry, looked up): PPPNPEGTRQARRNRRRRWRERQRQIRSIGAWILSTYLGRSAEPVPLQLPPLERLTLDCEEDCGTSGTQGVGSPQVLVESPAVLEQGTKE
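Material: labelled RRE RNA duplex and labelled Rev peptide / Buffer or medium: HEPES pH 7.5 salt buffer with EDTA / Compound dosing: single point, 8 µM final nominal compound concentration / Benchmarks: DMSO low control, neomycin B high control / Timing: 5 min preincubation and 15 min binding, 25 °C / Technique: FRET fluorescence readout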
Cav3 T inh – Cav3.2 calcium influx blockers – cell-based, Fluo-4 calcium fluorescence, FDSS, MLSMR library, primary screen. Voltage-dependent T-type calcium channel subunit alpha-1H (Homo sapiens), O95180. Cav3.2-expressing cells; active compounds read low. B-score at 10 µM. 4% of 100,000 active. AID 449739, 2010;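 active = single-dose well whose peak fluorescence ratio is a statistical outlier from its plate by either plate-standardised score or position-corrected B-score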
CYP2C19 inh – blockers of cytochrome P450 2C19 activity – biochemical, luminescence, ADME assay, primary screen; CYP2C19 Supersomes, luciferin-H EGE luminescence, 30 min; 21% of 96,000 active; inhibition, % at 5 µM; P33261;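 active = CYP2C19 inhibition above a set limit at 5 µM in the primary screen, cut at about 50% in these data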;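 note: plate controls were negative control wells for no effect and 2.5 mM tranylcypromine positive control for full effect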
CYP2C9 inhib – blockers of cytochrome P450 2C9 activity – biochemical, luminescence, ADME assay, primary screen | P11712 | CYP2C9 Supersomes, luciferin-H conversion | inhibition, % at 5 µM | 20% of 96,000 active;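 active = blocking of liver enzyme CYP2C9 beyond about 50% at 5 µM, limit read from the data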
Active calls of the source: *; . = no result given. This is a sample that favours compounds with a hit; in the whole collection about 27% have one here.

SMILES | CYP2C9 activ | CYP2C19 act | Rev-RRE block | Cav3 T inh | CYP2C19 inh | CYP2C9 inhib
CCOC(=O)C1CCCN(c2c(N3CCc4ccccc4C3)c(=O)c2=O)C1 (configuration not stated) | 0.5 | 0.7 | 9.9 | . | 34.6 | 49.8
Cc1nn(C)c(C)c1NC(=O)Nc1cccc(C(F)(F)F)c1 | 1 | 1 | 8.9 | 0.346 | 4.4 | 2.8
COc1cccc(-n2nc(C(=O)O)c3ccccc3c2=O)c1 | 0.8 | 0.5 | . | 0.434 | 50.5* | 20.4
CCOc1ccc(Cn2c(C)nc([N+](=O)[O-])c2SCC(O)CCl)cc1[N+](=O)[O-] (configuration not stated) | 0.4 | 0.2 | 5.2 | 0.525 | 75.5* | 61.0*
Cn1c(C(=O)OC(C(=O)NCc2ccco2)c2ccncc2)cc2sccc21 (configuration not stated) | 0.1 | 0 | 3.9 | 0.532 | 97.6* | 89.9*
C=CCN=C1SC(CC)C(=O)N1S(=O)(=O)c1ccc(C)cc1 (configuration not stated) | 0.6 | 0.2 | 9.4 | 0.288 | 84.4* | 42.2
CC(C#N)Sc1ncnc2sc3c(c12)CCC3 (configuration not stated) | 1.5 | 0.8 | 0.8 | -0.644 | 20.5 | -54.3
Cc1ccc(C(=O)CSc2nc3cccnc3n2C)cc1 | 1.6 | 0.7 | 8.6 | -0.0528 | 31.9 | -55.8
CC(C)Cc1ccc(S(=O)(=O)N2CCCC2)cc1 | 0.2 | 0.1 | 9.2 | 0.191 | 90.9* | 78.2*
CCNC(=O)C1(c2ccccc2)CCCC1 | 1 | 1 | 2.1 | 0.445 | -4.8 | -2.6
COC(=O)CC(NS(=O)(=O)c1cccs1)c1ccccc1Cl (configuration not stated) | 0.5 | 0.1 | 2.5 | 1.04 | 93.9* | 47.9
Cc1sc2nc(SCC(=O)NCc3ccco3)n(C)c(=O)c2c1C | 0.7 | 0.7 | -2.8 | 1.51 | 27.7 | 33.9
CSc1nc(Oc2ccc(C)cc2)cc(C(F)(F)F)n1 | 1 | 1.1 | 8.0 | 1.42 | -6.2 | 0.1
Cc1cc(C)n(-c2nnc(C)n2NS(C)(=O)=O)n1 | 1.2 | 1.1 | 11.3 | 0.866 | -7.2 | -24.9
NCCCC[C@@H](C(=O)N1CCNCC1)n1cc([C@@H](N)CO)nn1 | . | . | . | 0.341 | . | .
COCCCn1c(SCC(=O)N2CCc3ccccc32)nnc1-c1ccoc1C | . | . | -2.4 | 1.26 | . | .
COc1ccc(S(=O)(=O)Nc2ccc(O)c3ccccc23)cc1 | 0.3 | 0 | 5.1 | -0.0771 | 97.4* | 67.1*
CCCCCc1nc2ccccc2c(=O)n1N | 0.7 | 0.4 | 3.0 | 1.18 | 59.7* | 31.2
CC(C)(C)c1ccc(NC(=O)COc2ccc(-n3ccnc3)cc2)cc1 | 0 | 0 | 3.6 | 0.00921 | 99.0* | 98.9*
Cc1ccc(S(=O)(=O)N(CC(=O)N2CCCCC2)c2cccc(C)c2)cc1 | . | . | -2.0 | 1.32 | . | .
Cc1ccc(S(=O)(=O)N2CCN(C(=O)CC3CCCC3)CC2)cc1 | 1 | 0.9 | 5.2 | -0.329 | 11.1 | 0.9
O=C(CN1C(=O)c2ccccc2S1(=O)=O)N1CCN(Cc2ccc3c(c2)OCO3)CC1 | 0.7 | 0.8 | 6.1 | -0.0308 | 18.5 | 35.0
COc1cc2c(cc1OC)CN(c1ccc(-c3ccccc3OC)nn1)CC2 | 2.4* | 0.4 | . | -2.17 | 62.5* | -139.7
COCc1[nH]nc2c1C(c1ccccc1Cl)C(C#N)=C(N)O2 (configuration not stated) | 0.7 | 0.5 | 8.0 | 1.95 | 47.3 | 33.9
CC1CCCCN1C(=O)/C(=C\c1ccccc1)c1ccccc1 (configuration not stated) | 0.2 | 0.5 | -1.2 | -2.66 | 49.0 | 83.6*
SMILES | CYP2C9 activ | CYP2C19 act | Rev-RRE block | Cav3 T inh | CYP2C19 inh | CYP2C9 inhib
COc1cc(NC(=O)CN(C)S(=O)(=O)c2ccc(C)cc2)cc(OC)c1 | 1.8 | 0.2 | 1.3 | -0.507 | 82.3* | -77.3
O=C1c2ccccc2C(Nc2ccc(S(=O)(=O)N3CCOCC3)cc2)N1c1ccccn1 (configuration not stated) | 0.2 | 0.7 | 8.3 | -0.0562 | 34.1 | 77.2*
Cc1nc2ccccc2c2c1C(=O)N(C)C2=O | 1 | 1.1 | 7.0 | 1.2 | -8.4 | 4.3
O=c1cc(N2CCOCC2)[nH]c(=O)n1-c1ccc(Br)cc1 | 1 | 1 | 9.1 | 1.31 | -3.0 | -3.1
CCOC(=O)N1CCC(NC(=O)C2CCN(S(=O)(=O)N3CCC(C)CC3)CC2)CC1 | 0.8 | 1 | -0.7 | -3.3 | 4.0 | 20.6
CC1CCCCN1C(=O)CN1C(=O)CN(C)C(=O)c2ccccc21 (configuration not stated) | 0.9 | 0.8 | 7.0 | 0.00797 | 17.0 | 12.6
Cc1sc2ncnc(SCC(=O)N3CCCC3=O)c2c1C | 0.4 | 0.4 | 1.7 | 0.475 | 58.7* | 62.7*
COc1ccc(OC)c(NS(=O)(=O)c2ccc(NC(=O)C3COc4ccccc4O3)cc2)c1 (configuration not stated) | 0.9 | 0.4 | 10.4 | . | 57.1* | 11.0
CN(C)Cc1nc2ccccc2c(=O)n1Cc1nc(C(C)(C)C)cs1 | 0.1 | 0.2 | 3.9 | -0.685 | 82.0* | 93.0*
Fc1ccc(-c2cc(C(F)(F)F)nc(NCC3CCCO3)n2)cc1 (configuration not stated) | 0.7 | 0.7 | . | -0.455 | 26.6 | 26.5
CCOC(=O)Cc1csc(NC(=S)NC(=O)c2ccccc2C)n1 | 0.5 | 0.9 | 2.0 | -1.37 | 5.3 | 49.2
CCc1ccc(OCc2nnc(NC(=O)c3cccs3)s2)cc1 | 0.7 | 1.1 | 2.2 | . | -7.3 | 32.7
COc1ccc(Cl)cc1NC(=O)NCCCl | 1.1 | 0.8 | -1.9 | 0.479 | 17.6 | -12.2
CC1CCN(c2c(NCc3ccc(C(=O)NCc4cccnc4)cc3)c(=O)c2=O)CC1 | 0.8 | 1 | . | -0.362 | -2.5 | 16.4
COc1cc(C=O)ccc1OCc1c(C)noc1C | 0.5 | 0.2 | 4.6 | 0.0828 | 84.7* | 47.6
CC1=C(C(=O)OC(C)C)C(c2ccc(N(C)C)cc2)C2=C(CC(C)(C)CC2=O)N1 (configuration not stated) | 0.9 | 0.8 | -4.5 | -1.13 | 16.8 | 12.2
COc1cccc(OCCCCSc2ncccn2)c1 | 0.8 | 0.8 | 8.4 | -1.92 | 20.1 | 19.5
O=C(O)C1CSC2(CCN(Cc3ccccc3)CC2)N1 (configuration not stated) | . | . | 7.0 | 0.0401 | . | .
